Measurements: ChEMBL document CHEMBL3217512, “Indole/triazole conjugates are selective inhibitors and inducers of bacterial biofilms” (Medchemcomm, 2013)

Experiments:
[1] = test system: Escherichia coli; experiment: Antimicrobial activity against Escherichia coli K-12 ER2718 assessed as effect on planktonic growth at PC25 after 2 to 24 hrs by colony count method; format: organism-based
[2] = test system: Acinetobacter baumannii; experiment: Antimicrobial activity against Acinetobacter baumannii 19606 assessed as effect on planktonic growth at IC50 after 2 to 24 hrs; parameters: species or system ATCC 19606
[3] = test system: Escherichia coli; experiment: Antimicrobial activity against Escherichia coli K-12 ER2718 assessed as effect on planktonic growth at PC50 after 2 to 24 hrs by colony count method; format: organism-based; settings: in vivo
[4] = test system: Escherichia coli; experiment: Antimicrobial activity against Escherichia coli K-12 ER2718 assessed as effect on planktonic growth at PC75 after 2 to 24 hrs by colony count method; format: organism-based; settings: in vivo
[5] = test system: Escherichia coli; experiment: Antimicrobial activity against Escherichia coli K-12 ER2718 assessed as effect on planktonic growth at IC50 after 2 to 24 hrs; format: organism-based
[6] = test system: Acinetobacter baumannii; experiment: Inhibition of biofilm formation in Acinetobacter baumannii 19606 at 150 uM after 24 hrs by crystal violet staining-based assay relative to control; format: functional; settings: ATCC 19606 = CIP 70.34 = JCM 6841, 24 h
[7] = test system: Staphylococcus aureus; experiment: Inhibition of biofilm formation in Staphylococcus aureus 29213 at 150 uM after 24 hrs by crystal violet staining-based assay relative to control; format: functional; settings: Staphylococcus aureus, 29213, 24 h
[8] = test system: Escherichia coli; experiment: Induction of biofilm formation in Escherichia coli K-12 ER2718 assessed as concentration required for 25% promotion of biofilm formation after 24 hrs by crystal violet staining-based assay; format: functional
Procedure, shortened: (§1)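 For strong inducers of E. coli biofilm, dose-response curves were run in the static crystal violet assay. PC25, PC50 and PC75 are the concentrations promoting biofilm formation by 25%, 50% and 75%.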

[9] = test system: Escherichia coli; experiment: Induction of biofilm formation in Escherichia coli K-12 ER2718 at 50 uM after 24 hrs by crystal violet staining-based assay relative to control; format: functional
Procedure, shortened: (§2)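 Static biofilm assay with compounds at 50 μM and crystal violet read-out, relative to an untreated control. Compounds increasing biofilm by less than 50% were called inducers, and by more than 50% strong inducers.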

[10] = test system: Staphylococcus aureus; experiment: Antimicrobial activity against Staphylococcus aureus 29213 assessed as effect on planktonic growth at IC50 after 2 to 24 hrs by colony count method; format: organism-based; settings: in vivo
[11] = test system: Escherichia coli; experiment: Antimicrobial activity against Escherichia coli K-12 ER2718 assessed as effect on planktonic growth at PC75 after 2 to 24 hrs; format: organism-based; settings: in vivo
[12] = test system: Escherichia coli; experiment: Antimicrobial activity against Escherichia coli K-12 ER2718 assessed as effect on planktonic growth at IC50 after 2 to 24 hrs by colony count method; format: organism-based
[13] = test system: Escherichia coli; experiment: Antimicrobial activity against Escherichia coli K-12 ER2718 assessed as effect on planktonic growth at PC50 after 2 to 24 hrs; format: organism-based
[14] = test system: Staphylococcus aureus; experiment: Antimicrobial activity against methicillin-resistant Staphylococcus aureus BAA 44 assessed as effect on planktonic growth at IC50 after 2 to 24 hrs by colony count method; format: organism-based; settings: in vivo
[15] = test system: Escherichia coli; experiment: Induction of biofilm formation in Escherichia coli K-12 ER2718 assessed as concentration required for 50% promotion of biofilm formation after 24 hrs by crystal violet staining-based assay; format: functional; procedure, shortened: as §1
[16] = test system: Acinetobacter baumannii; experiment: Antimicrobial activity against Acinetobacter baumannii 19606 assessed as effect on planktonic growth at IC50 after 2 to 24 hrs by colony count method; parameters: species or system ATCC 19606
[17] = test system: Escherichia coli; experiment: Antimicrobial activity against Escherichia coli K-12 ER2718 assessed as effect on planktonic growth at PC25 after 2 to 24 hrs; format: organism-based
[18] = test system: Escherichia coli; experiment: Induction of biofilm formation in Escherichia coli K-12 ER2718 assessed as concentration required for 75% promotion of biofilm formation after 24 hrs by crystal violet staining-based assay; format: functional; procedure, shortened: as §1
[19] = test system: Staphylococcus aureus; experiment: Antimicrobial activity against Staphylococcus aureus 29213 assessed as effect on planktonic growth at IC50 after 2 to 24 hrs; format: organism-based; settings: in vivo
[20] = test system: Staphylococcus aureus; experiment: Inhibition of biofilm formation in methicillin-resistant Staphylococcus aureus BAA 44 at 150 uM after 24 hrs by crystal violet staining-based assay relative to control; format: functional; settings: BAA 44, 24 h
Procedure, shortened: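 Static biofilm development in MRSA, read out by crystal violet staining against an untreated control. Initial screen at 150 μM. Inhibitors then went to dose-response, with IC50 taken as the concentration giving 50% inhibition of biofilm growth. Induction was judged at 50 μM: under 50% induction counted as "inducer", over 50% as "strong inducer".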

[21] = test system: Staphylococcus aureus; experiment: Antimicrobial activity against methicillin-resistant Staphylococcus aureus BAA 44 assessed as effect on planktonic growth at IC50 after 2 to 24 hrs; format: organism-based; settings: in vivo
[22] = test system: Escherichia coli; experiment: Antimicrobial activity against Escherichia coli K-12 ER2718 assessed as effect on planktonic growth at 50 uM after 2 to 24 hrs; format: organism-based
Procedure, shortened: (§3)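 Growth curve analysis of planktonic bacteria with each biofilm inducer at 50 μM, used to assess toxicity.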

[23] = test system: Staphylococcus aureus; experiment: Antimicrobial activity against Staphylococcus aureus 29213 assessed as effect on planktonic growth at 50 uM after 2 to 24 hrs; format: organism-based; procedure, shortened: as §3
[24] = test system: Escherichia coli; experiment: Inhibition of biofilm formation in Escherichia coli K-12 ER2718 at 150 uM after 24 hrs by crystal violet staining-based assay relative to control; format: functional; settings: K-12 ER2718, 24 h
[25] = test system: Staphylococcus aureus; experiment: Antimicrobial activity against Staphylococcus aureus 29213 assessed as effect on planktonic growth at PC50 after 2 to 24 hrs by colony count method; format: organism-based; settings: in vivo
[26] = test system: Staphylococcus aureus; experiment: Antimicrobial activity against Staphylococcus aureus 29213 assessed as effect on planktonic growth at PC75 after 2 to 24 hrs by colony count method; format: organism-based; settings: in vivo
[27] = test system: Staphylococcus aureus; experiment: Antimicrobial activity against Staphylococcus aureus 29213 assessed as effect on planktonic growth at PC75 after 2 to 24 hrs; format: organism-based; settings: in vivo
[28] = test system: Staphylococcus aureus; experiment: Antimicrobial activity against Staphylococcus aureus 29213 assessed as effect on planktonic growth at PC25 after 2 to 24 hrs; format: organism-based; settings: in vivo
[29] = test system: Staphylococcus aureus; experiment: Antimicrobial activity against Staphylococcus aureus 29213 assessed as effect on planktonic growth at PC25 after 2 to 24 hrs by colony count method; format: organism-based; settings: in vivo
[30] = test system: Staphylococcus aureus; experiment: Antimicrobial activity against Staphylococcus aureus 29213 assessed as effect on planktonic growth at PC50 after 2 to 24 hrs; format: organism-based; settings: in vivo
[31] = test system: Staphylococcus aureus; experiment: Induction of biofilm formation in Staphylococcus aureus 29213 at 50 uM after 24 hrs by crystal violet staining-based assay relative to control; format: functional; procedure, shortened: as §2
[32] = test system: Staphylococcus aureus; experiment: Inhibition of biofilm formation in Staphylococcus aureus 29213 after 24 hrs by crystal violet staining-based assay; format: functional, organism-based; settings: Staphylococcus aureus, 29213, 24 h
Procedure, shortened: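 Compounds active in the 150 μM screen were taken into dose-response studies under static conditions with a crystal violet read-out. IC50 is the concentration that inhibits 50% of biofilm growth relative to an untreated control.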

Row | SMILES | Activity [1] | Activity [2] | Activity [3] | Activity [4] | Activity [5] | inhibition at 150 µM [6] [%] | Activity [8] [µM] | Activity [9] [%] | Activity [10] | Activity [11] | Activity [12] | Activity [13] | Activity [14] | Activity [15] [µM] | Activity [16] | Activity [17] | Activity [18] [µM] | Activity [19] | inhibition at 150 µM [20] [%] | Activity [21] | also measured
1 | CCCCCc1ccc(C(=O)NCCn2cc(Cc3csc4ccccc34)nn2)cc1 | Non-toxic | Non-toxic | Non-toxic | Non-toxic | Non-toxic | < 5 | 26.7 | >50 | Non-toxic | Non-toxic | Non-toxic | Non-toxic | Non-toxic | 99.8 | Non-toxic | Non-toxic | 151.9 | Non-toxic | < 5 | Non-toxic | inhibition at 150 µM [7]: < 5%; Activity [22]: Non-toxic
2 | O=C(NCCn1cc(Cc2c[nH]c3ccccc23)nn1)c1ccccc1F |  | Non-toxic |  |  | Non-toxic | 15 |  |  | Non-toxic |  | Non-toxic |  | Non-toxic |  | Non-toxic |  |  | Non-toxic | 35 | Non-toxic | Activity [23]: Non-toxic; inhibition at 150 µM [24]: < 5%; Activity [25]: Non-toxic; Activity [26]: Non-toxic; Activity [27]: Non-toxic; Activity [28]: Non-toxic; Activity [29]: Non-toxic; Activity [30]: Non-toxic; Activity [31]: <50%
3 | CCCCCc1ccc(C(=O)NCCn2cc(Cc3c[nH]c4ccccc34)nn2)cc1 | Non-toxic | Non-toxic | Non-toxic | Non-toxic | Non-toxic | < 5 | 48.3 | >50 | Non-toxic | Non-toxic | Non-toxic | Non-toxic | Non-toxic | 74.8 | Non-toxic | Non-toxic | 111.6 | Non-toxic | < 5 | Non-toxic | IC50 [32]: 44.4 µM; Activity [22]: Non-toxic
4 | O=C(NCCn1cc(Cc2csc3ccccc23)nn1)c1ccccc1F |  | Non-toxic |  |  | Non-toxic | < 5 |  |  | Non-toxic |  | Non-toxic |  | Non-toxic |  | Non-toxic |  |  | Non-toxic | < 5 | Non-toxic | Activity [23]: Non-toxic; inhibition at 150 µM [24]: < 5%; Activity [25]: Non-toxic; Activity [26]: Non-toxic; Activity [27]: Non-toxic; Activity [28]: Non-toxic; Activity [29]: Non-toxic; Activity [30]: Non-toxic; Activity [31]: >50%
5 | CCCCCCCc1ccc(C(=O)NCCn2cc(Cc3c[nH]c4ccccc34)nn2)cc1 | Non-toxic | Non-toxic | Non-toxic | Non-toxic | Non-toxic | 30 | 50.5 | >50 | Non-toxic | Non-toxic | Non-toxic | Non-toxic | Non-toxic | 80.7 | Non-toxic | Non-toxic | 119.7 | Non-toxic | < 5 | Non-toxic | IC50 [32]: 175 µM; Activity [22]: Non-toxic
